Screening results (PubChem BioAssay)
Calb FLC – C. albicans growth modulation with fluconazole. growth inhibition, % (concentration not given with the values). 300,000 tested, 0.57% active. C. albicans CaCi-2 (fluconazole-resistant clinical isolate) + fluconazole, Alamar Blue growth, 48 h. AID 1979;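 active = growth inhibition above about 58% in most replicates, limit read from the data, passing the limit was not always enough; inconclusive = exactly half the replicates above a set limit; inactive = most replicates below a set limit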;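 also: all wells also contain fluconazole at 8 µg/ml as a sub-toxic cotreatment; 0% = median of DMSO wells and 100% = median of geldanamycin control wells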
Beta apoptosis – beta cell apoptosis inhibition; INS-1E cytokine-induced death, ATP luminescence, 48 h; percent of positive-control rescue, neutral wells zero; protection from apoptosis, % (concentration not given with the values); 300,000 tested, 0.8% active;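 active = Every replicate reaches about 75%, or at least half do and their mean reaches it too, limit read from the data; inconclusive = At least half of replicates reach the limit but their mean does not; inactive = Under half of replicates reach the limit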;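 also: 0% = cytokine-treated negative control wells and 100% = positive control rescue; higher means more ATP so stronger rescue from cytokine killing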
Mdm2-MdmX inh – inhibitors of human Mdm2/MdmX interaction; inhibition, % at 8 µM; 330,000 tested, 3% active; AID 485346; O15151+Q00987; SaOS-2 split-luciferase Mdm2/MdmX complementation, luminescence;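 active = inhibition of at least 50% at 8 µM in the primary screen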
Target sequence (O15151 whole entry, looked up): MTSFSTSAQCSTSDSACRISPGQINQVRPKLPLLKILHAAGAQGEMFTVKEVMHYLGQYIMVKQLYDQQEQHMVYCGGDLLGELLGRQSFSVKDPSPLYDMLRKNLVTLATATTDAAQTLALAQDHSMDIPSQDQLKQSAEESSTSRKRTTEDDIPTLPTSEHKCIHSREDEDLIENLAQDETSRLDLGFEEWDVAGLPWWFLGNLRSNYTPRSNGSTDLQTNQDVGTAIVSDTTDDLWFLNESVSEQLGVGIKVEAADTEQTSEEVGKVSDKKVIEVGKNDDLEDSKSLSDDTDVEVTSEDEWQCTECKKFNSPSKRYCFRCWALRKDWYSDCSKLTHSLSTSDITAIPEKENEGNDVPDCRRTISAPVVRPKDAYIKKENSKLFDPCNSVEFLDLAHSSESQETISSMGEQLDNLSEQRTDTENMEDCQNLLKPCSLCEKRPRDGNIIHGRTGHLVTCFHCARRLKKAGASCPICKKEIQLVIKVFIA
Target sequence (Q00987 whole entry, looked up): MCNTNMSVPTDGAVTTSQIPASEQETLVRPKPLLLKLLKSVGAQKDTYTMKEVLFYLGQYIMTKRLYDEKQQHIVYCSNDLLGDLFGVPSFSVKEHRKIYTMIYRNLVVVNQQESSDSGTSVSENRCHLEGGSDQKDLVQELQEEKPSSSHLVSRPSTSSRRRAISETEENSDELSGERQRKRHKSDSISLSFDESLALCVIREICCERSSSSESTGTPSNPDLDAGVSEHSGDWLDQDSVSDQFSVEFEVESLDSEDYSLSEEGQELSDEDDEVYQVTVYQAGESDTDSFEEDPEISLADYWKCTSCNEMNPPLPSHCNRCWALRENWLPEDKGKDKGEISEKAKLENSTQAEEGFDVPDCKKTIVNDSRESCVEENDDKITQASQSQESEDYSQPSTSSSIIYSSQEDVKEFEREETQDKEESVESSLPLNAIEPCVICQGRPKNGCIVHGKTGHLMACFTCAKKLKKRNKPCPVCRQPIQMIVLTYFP
T cruzi repl – blocks replication of Trypanosoma cruzi | 300,000 tested, 1.4% active | inhibition, % (no concentration beside the values) | AID 1885 | T. cruzi beta-gal in NIH3T3, luminescence, 90 h;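 active = mean inhibition across valid replicates above about 55%, limit read from the data; inconclusive = mean below that limit but half or more replicates reach it; inactive = mean below it, under half of replicates reach it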;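 also: signal also drops with host cell toxicity which is not excluded here; 0% = plate median of DMSO wells and 100% = zero luminescence signal; higher percent means less beta-gal luminescence so fewer parasites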
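Assay system: NIH/3T3 host cells with β-galactosidase reporter T. cruzi; input: 5,000 host fibroblasts per well; compound: single 50 nL compound addition per well in DMSO; timing: ≥90 h infection period, 3 h prior cell attachment; measured by: GalScreen β-gal luminescence, detergent lysis, 60 min; evaluation: percent inhibition of parasite-derived β-gal signal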
SKKanGAS inh – inhibitors of SKKanGAS S. pyogenes growth in kanamycin (SK-promoter or general growth effect); BacTiter-Glo, 6 h; inhibition, % at 7.5 µM; 300,000 tested, 1.3% active; AID 1662;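 active = mean replicate score, as percent of positive control median, at least 50; inconclusive = mean below 50 but one replicate at or above 50; inactive = mean and every replicate below 50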;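 also: strain carries kanamycin resistance gene driven by streptokinase promoter and grows in 40 µg/ml kanamycin; loss of luminescence reflects streptokinase promoter inhibition or plain growth inhibition; 0% = median of DMSO wells and 100% = positive control at its reference dose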
CSC inhib – blocks cancer stem cells | cancer stem cell-like cells viability, luminescence | inhibition, % at 7.5 µM | 300,000 tested, 1.1% active | AID 2717; in the data active = inhibition above about 75%; inconclusive = no clear call, values can overlap the other calls; tested in HMLE shEcad cells
Mdm2-MdmX conf – confirmation of human Mdm2/MdmX interaction inhibitors; inhibition, % at 8 µM; 10,000 tested, 55% active; AID 489028; Mdm2-MdmX binding, luminescent assay; shares compounds with Mdm2-MdmX inh; in the data active = inhibition above about 40%
FLuc counter – counter-screen for Mdm2/MdmX inhibitors: full-length luciferase; shares compounds with Mdm2-MdmX inh; SaOS-2 full-length luciferase counterscreen, luminescence; inhibition, % at 8 µM; 6,200 tested, 77% active; AID 504607;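 active = mean inhibition at 8 µM reaching about 37%, which flags the compound as non-specific, limit read from the data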;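 also: p53-null SaOS-2 cells with luciferase driven by a doxycycline-inducible promoter; compound on cells about two nights before reading with doxycycline added after day one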
* = called active by the depositor; u = inconclusive; x = not tested or not shown. Shown are actives, neighbours in structure and some others; about 5.7% of the full set was active somewhere.

SMILES	Calb FLC	Beta apoptosis	Mdm2-MdmX inh	T cruzi repl	SKKanGAS inh	CSC inhib	Mdm2-MdmX conf	FLuc counter
COc1cc(C(=O)N2CCN(C)C(C)C2)ccc1OC1CCN(C(C)=O)CC1 (stereo not drawn)	10.9	-0.3	0.7	8.0	1.9	-9.8	x	x
CCn1nc(C)c(C(=O)Nc2cc(Oc3cc(C)cc(C)c3)cc([N+](=O)[O-])c2)c1C	7.5	13.9	52.8*	25.9	30.5	70.7	59.5*	51.4*
O=C(COC(=O)c1nc(Cl)c(Cl)c(Cl)c1Cl)c1ccc[nH]1	18.4	x	73.0*	-23.7	-13.1	12.4	32.1	x
CC(=O)c1c(C)[nH]c(C(=O)OCC(=O)Nc2ccc(C)cc2[N+](=O)[O-])c1C	24.2	123.0*	51.2*	-4.0	-12.9	-7.8	37.3	58.0*
CCCCn1c(=O)[nH]c(=O)c2c1nc(-c1ccc(CC)c([N+](=O)[O-])c1)n2C	2.2	-1.4	5.1	16.7	-2.1	-13.9	x	x
COc1ccc(-c2cc(-c3cccs3)c(C#N)c(SCC(=O)NCc3ccccc3OC)n2)cc1	-5.3	29.3	84.1*	-7.5	6.2	13.7	30.1	x
C/C(=N\NC(=O)c1nnn(-c2nonc2N)c1CN(C)c1ccccc1)c1ccccc1O	-5.8	90.4*	69.4*	64.5*	50.4*	97.7*	76.5*	30.5
N#Cc1ccc(C23CC4(C2)[C@H](CN(P(=O)(c2ccccc2)c2ccccc2)[C@@H]4c2ccccc2)C3c2ccc(Cl)nc2)cc1 (stereo partly drawn)	10.7	4.4	56.1*	47.5	9.6	44.3	24.6	53.7*
CCC(=O)c1ccc(OCC(=O)Nc2nc(-c3cccnc3)cs2)cc1	4.8	3.0	16.0	-3.1	-13.1	-11.3	x	x
CC(C)c1nc2sc3c(NCc4ccco4)ncnc3c2c2c1COC(C)(C)C2	12.1	2.0	52.9*	39.8	17.1	61.1	32.9	x
N#Cc1ccccc1Sc1ccccc1C(=O)N1CCOCC1	9.3	-3.6	-12.6	-3.6	-0.5	11.8	x	x
CCN(CC)c1ccc(/C=N/NC(=O)c2cccc(S(=O)(=O)Nc3ccccc3OC)c2)c(O)c1	-5.6	90.7*	77.2*	26.6	16.7	108.1*	78.5*	14.6
Cc1[nH]c2ccccc2c1C(=O)C(=O)N1CCN(C(=O)c2ccco2)CC1	-0.6	0.7	22.2	-3.6	-5.3	-16.6	x	x
COc1ccc(Cn2c(=O)[nH]c3cc(C(=O)N4CCN(c5ccc(OC)cc5)CC4)ccc3c2=O)cc1	-5.9	-1.6	21.0	2.0	7.3	-9.5	x	x
O=C1OC(CC(=O)N(Cc2nnc(-c3ccc(Cl)cc3)o2)C2CC2)c2ccccc21 (stereo not drawn)	x	-0.8	12.8	x	x	x	x	x
O=C(NCc1ccc(Cl)cc1)c1ccc(N2CCCC2=O)cc1	-12.0	-2.8	-22.1	-12.1	-0.4	-14.1	x	x
CCOc1ccccc1NC(=O)NNC(=O)c1ccc2ccccc2c1	5.4	1.6	60.2*	8.7	0.0	x	49.6*	83.2*
CCCCN(CCCC)CCCN1CC(=O)N2[C@@H](Cc3c([nH]c4ccccc34)C2(C)C)C1=O	-1.0	0.6	-8.9	18.6	-0.3	-2.2	x	x
COc1ccc(-n2c(SCCC#N)nnc2-c2cc(Cl)ccc2OC)cc1Cl	19.8	0.3	53.9*	19.0	2.6	66.8	64.5*	50.9*
Cc1c(/C=N/NC(=O)c2ccccc2O)c2ccccn2c1C(=O)c1ccc(F)cc1	-25.9	4.5	34.1	4.2	29.3	0.1	x	x
COc1cc(OC)cc(C(=O)NNC(=O)CCC2CCCC2)c1	x	-4.3	12.1	x	x	-0.6	x	x
COC(=O)CSc1nc2ccc(NC(=O)CSc3nnnn3Cc3ccccc3)cc2s1	21.2	6.1	94.2*	0.3	15.7	2.2	32.5	x
CC1CCN(Cc2c(C(=O)N/N=C/c3ccc(OC(C)C)cc3)nnn2-c2nonc2N)CC1	13.1	8.5	-9.4	-0.2	-1.5	9.8	x	x
Cc1ccccc1OCC(=O)O/N=C(\N)Cc1cccs1	-6.7	x	-4.4	-11.5	7.6	x	x	x
COc1ccc(C2=Nn3c(nnc3-c3ccccc3Cl)SC2)cc1OC1CCCC1	x	u	72.8*	x	x	x	49.0*	53.8*
SMILES	Calb FLC	Beta apoptosis	Mdm2-MdmX inh	T cruzi repl	SKKanGAS inh	CSC inhib	Mdm2-MdmX conf	FLuc counter
Cc1cccc(N/C=C/c2onc(C)c2[N+](=O)[O-])c1	10.2	6.7	-74.2	-9.5	-2.9	-4.7	x	x
C=CCN=c1scc(-c2ccc(F)cc2)n1/N=C/c1ccccn1	18.4	20.3	-6.2	-23.9	-2.0	32.7	x	x
O=C(O)CCC(=O)N1CCN(c2ncccc2C(F)(F)F)CC1	7.3	-5.9	10.8	-5.6	-0.1	-13.4	x	x
COc1cnc(-c2ccccn2)nc1Oc1ccc(Cl)c2ccccc12	-0.5	97.4*	52.4*	37.7	92.8*	55.4	39.5	x
CCCCNc1c(-c2cccc(-c3cc(C(C)=O)cs3)c2)nc2ccc(C)cn12	0.6	1.7	81.3*	25.3	52.6*	125.3*	57.8*	59.7*
COc1cc(-c2nc(C(=O)NC3CCCCC3)cc3c2[nH]c2ccccc23)cc(OC)c1OC	2.3	x	47.6	54.1	46.6	-1.2	x	x
COc1cc(/C=C/C(=O)OCC(=O)c2c(N)n(C)c(=O)n(C)c2=O)ccc1OC(F)F	-6.8	-10.6	4.2	19.4	19.4	-0.6	x	x
CC(=O)c1cccc(NC(=O)CSc2nnc(-c3ccncc3)o2)c1	x	0.6	4.3	x	x	-7.0	x	x
Cc1ccc(Nc2nc(N)nc(CCl)n2)cc1	-1.8	-4.4	83.4*	3.1	-3.5	-11.7	79.3*	59.1*
CC1(C)CC(=O)C2=C(C1)NC1=C(C(=O)c3ccccc31)C2c1ccc(O)cc1 (stereo not drawn)	30.0	-2.4	23.0	-4.0	1.0	-1.3	x	x
CCOc1ccccc1/C=N/Nc1ccnc(=O)[nH]1	-10.5	21.4	-2.3	-9.4	-1.5	-6.1	x	x
CCOC(=O)CSc1nc2c(c(=O)[nH]1)C(C)(CC)Cc1ccccc1-2 (stereo not drawn)	12.5	u	56.7*	-12.7	9.2	71.1	53.0*	53.6*
CC#CC[N+](C)(C)CCCCCCCCCCCC	100.8*	104.2*	87.3*	73.3*	24.2	33.0	64.3*	29.6
COc1c(CC=C(C)C)c(O)cc2oc(=O)c3c4ccc(O)cc4oc3c12	18.9	-6.2	1.8	5.5	12.7	-2.4	x	x
O=C(CNC(=O)C1COc2ccccc2O1)N/N=C/c1ccc(O)cc1O (stereo not drawn)	8.5	19.5	50.5*	-26.0	8.9	78.2*	38.1	70.5*
Cc1nc(Nc2ccc(Cl)c(Cl)c2)sc1C(=O)Nc1ccccc1	8.9	86.4*	52.1*	49.9	91.0*	88.0*	5.7	x
CCn1c(=O)c(C(=O)NCc2ccccc2)c(O)c2ccccc21	-7.7	-0.6	13.1	-0.2	6.7	19.4	x	x
FC(F)(F)c1cc(-c2ccccc2)nc(-n2cncn2)n1	6.4	1.6	24.3	9.5	-2.2	0.9	x	x
